# Results taken from ChEMBL document CHEMBL1817588, “Design and synthesis of 1,3-biarylsulfanyl derivatives as new anti-breast cancer agents” (Bioorg Med Chem, 2011).
# Activity calls are given as the source filed them. The calls are words filed in the database; no cut-off is given here.
# What was measured:
# [1] = system: MCF7; assay: Antiproliferative activity against human MCF7 cells expressing estrogen receptor after 48 hrs by MTT assay; type: functional, cell-based; settings: MCF7, 48 h
# Summary of the method: (§1)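 Cells seeded at 1×10^4/well in DMEM with 10% FBS for 24 h at 37 °C, then exposed to compounds for 48 h. MTT (5 mg/mL) added for 4 h. Formazan dissolved in DMSO and absorbance read at 540 nm. Routine culture used DMEM with 10% FBS, 5% CO2, reduced to 2% FBS for growth inhibition.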
# [2] = system: MDA-MB-231; assay: Antiproliferative activity against estrogen receptor-deficient human MDA-MB-231 cells […] after 48 hrs by MTT assay; type: functional, cell-based; settings: MDA-MB-231, 48 h; summary of the method: as §1
# [3] = system: Ishikawa; assay: Antiproliferative activity against human Ishikawa cells expressing estrogen receptor at 50 uM after 48 hrs by MTT assay; type: functional, cell-based
# [4] = system: HEK293; assay: Antiproliferative activity against human HEK293 cells at 50 uM after 48 hrs by MTT assay; type: cell-based; settings: hek293, 48 h
# [5] = system: Ishikawa; assay: Antiproliferative activity against human Ishikawa cells expressing estrogen receptor after 48 hrs by MTT assay; type: functional, cell-based; summary of the method: as §1
# [6] = system: MDA-MB-231; assay: Antiproliferative activity against estrogen receptor-deficient human MDA-MB-231 cells […] at 50 uM after 48 hrs by MTT assay; type: functional, cell-based
# [7] = system: Bone; assay: Antiosteoporotic activity in Sprague-Dawley rat [45Ca] pre-labeled bone assessed as inhibition of PTH-induced bone resorption after 96 hrs
# [8] = system: Bone; assay: Antiosteoporotic activity in Sprague-Dawley rat [45Ca] pre-labeled bone assessed as inhibition of PTH-induced bone resorption after 96 hrs relative to control
# [9] = system: MCF7; assay: Antiproliferative activity against human MCF7 cells expressing estrogen receptor at 50 uM after 48 hrs by MTT assay; type: functional, cell-based
# [10] = system: HEK293; assay: Antiproliferative activity against human HEK293 cells after 48 hrs by MTT assay; type: cell-based; settings: HEK293, 48 h; summary of the method: as §1
# [11] = organism: Rattus norvegicus; assay: Displacement of [3H]-estradiol from estrogen receptor in rat uteri after 18 hrs by scintillation counting relative to 17beta-estradiol
# Summary of the method: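 Cytosol from uteri of immature 20–21-day-old rats, in TEA buffer pH 7.4 (10 mM Tris, 1.5 mM EDTA, 0.02% azide). Incubated in triplicate with fixed 3H-estradiol ± competitor (DMF ≤5% final) for 18 h at 4 °C. Free ligand removed with dextran-coated charcoal (15 min, 800g 10 min), then supernatant counted. RBA taken at 50% inhibition from the bound-versus-log concentration plot.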
# [12] = system: Rattus norvegicus; assay: Estrogenic activity in Sprague-Dawley rat assessed as increase in uterine weight administered as po daily once for 3 days relative to control; type: functional; parameters: concentration or dose not given beside the values
# Summary of the method: (§2)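 Immature female Sprague-Dawley rats given oral dosing once daily for 3 days on days 28–30 of age. Antiestrogenic arm co-dosed ethynylestradiol 0.02 mg/kg in 10% ethanol-water. Autopsy 24 h after last dose (day 31). Uterus excised, blotted and weighed, with vaginal opening and cornification also scored. Inhibition computed as (E − T)×100/E versus ethynylestradiol alone. Estrogenic gain expressed as percent increase over vehicle control.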
# [13] = system: Rattus norvegicus; assay: Antiestrogenic activity in Sprague-Dawley rat assessed as inhibition of uterine weight gain administered as po daily once for 3 days relative to 17alpha-ethynylestradiol; type: functional; summary of the method: as §2
# [14] = system: Rattus norvegicus; assay: Antiimplantation activity in Sprague-Dawley albino rat at 20 mg/kg, po after 10 days; type: functional
# Summary of the method: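 Sperm-positive adult Sprague-Dawley females (180–220 g) mated with proven-fertile males. Compounds given orally as a gum acacia suspension on days 1–5 post-coitum, 5–7 animals per group. Vehicle-only group served as control.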
Compound,IC50 [1],IC50 [2],Activity [3],IC50 [5],other results
COc1ccc(C(=O)CC(Sc2ccc(C)cc2)c2ccc(OC)cc2)cc1 (centres undefined),18 µM,28 µM,inactive,,Activity [4]: Non-toxic
Cc1ccc(C(CC(=O)c2cccc(Cl)c2)Sc2ccccc2)cc1 (centres undefined),25 µM,36 µM,,28 µM,
O=C(CC(Sc1ccccc1)c1ccccc1)c1ccc2ccccc2c1 (centres undefined),30 µM,48 µM,,26 µM,
CCSC(CC(=O)c1ccccc1)c1ccc(OC)cc1 (centres undefined),24 µM,,inactive,,Activity [6]: inactive
O=C(c1ccc(OCCN2CCCCC2)cc1)c1c(-c2ccc(O)cc2)sc2cc(O)ccc12 [RALOXIFENE],,,,,T/C [7]: 0.62; inhibition (INH) [8]: 38%
O=C(CC(Sc1ccccc1)c1ccccc1)c1cccc(Cl)c1 (centres undefined),29 µM,32 µM,,29 µM,
CCSC(CC(=O)c1ccccc1)c1ccc(O)cc1 (centres undefined),,,inactive,,Activity [9]: inactive; Activity [6]: inactive
O=C(CC(Sc1ccc(Cl)cc1)c1ccccc1)c1ccc([N+](=O)[O-])cc1 (centres undefined),25 µM,29 µM,,21 µM,
O=C(CC(Sc1ccc(O)cc1)c1ccccc1)c1ccc(OCCN2CCCC2)cc1 (centres undefined),28.6 µM,27 µM,,16 µM,IC50 [10]: 27.5 µM; RBA [11]: 0.67%; Activity [12]: 101%; inhibition (INH) [13]: 18%; Activity [14]: 60%; T/C [7]: 0.902; inhibition (INH) [8]: 9.8%
CCSC(CC(=O)c1ccc(OCCN(C)C)cc1)c1ccccc1 (centres undefined),27 µM,38 µM,inactive,,IC50 [10]: 32.8 µM; RBA [11]: 0.246%; Activity [12]: 212%; inhibition (INH) [13]: 4%; Activity [14]: inactive; T/C [7]: 0.944; inhibition (INH) [8]: 5.6%
O=C(CC(Sc1ccc(O)cc1)c1ccccc1)c1ccc(OCCN2CCCCC2)cc1 (centres undefined),9.6 µM,16.5 µM,,16.2 µM,IC50 [10]: 75.2 µM; RBA [11]: 5.27%; Activity [12]: 58%; inhibition (INH) [13]: 34%; Activity [14]: 100%; T/C [7]: 0.787; inhibition (INH) [8]: 21.3%
COc1ccc(C(CC(=O)c2ccccc2)Sc2ccc(Cl)cc2)cc1 (centres undefined),25 µM,36 µM,,22 µM,
COc1ccc(C(CC(=O)c2ccccc2)SCCC(=O)O)cc1 (centres undefined),,44 µM,,24 µM,Activity [9]: inactive
CCSC(CC(=O)c1ccc(OC)cc1)c1ccc(OC)cc1 (centres undefined),27 µM,,inactive,,Activity [6]: inactive
O=C(CC(Sc1ccc([N+](=O)[O-])cc1)c1ccccc1)c1ccccc1 (centres undefined),,44 µM,,23 µM,Activity [9]: inactive
O=C(CC(Sc1ccccc1)c1ccc(O)cc1)c1ccccc1 (centres undefined),19 µM,33 µM,inactive,,IC50 [10]: 31.4 µM
O=C(CC(Sc1ccc(O)cc1)c1cccc(O)c1)c1ccc(OCCN2CCCCC2)cc1 (centres undefined),12.2 µM,19 µM,,17 µM,IC50 [10]: 65.8 µM; RBA [11]: 4.47%; Activity [12]: 79%; inhibition (INH) [13]: 31%; Activity [14]: 100%; T/C [7]: 0.812; inhibition (INH) [8]: 18.8%

Compound,IC50 [1],IC50 [2],Activity [3],IC50 [5],other results
CC/C(=C(\c1ccccc1)c1ccc(OCCN(C)C)cc1)c1ccccc1 [TAMOXIFEN],12.5 µM,,,22.5 µM,RBA [11]: 2.2%; Activity [12]: 155%; inhibition (INH) [13]: 49%
O=C(CC(Sc1ccc(Cl)cc1)c1ccccc1)c1ccccc1 (centres undefined),,,inactive,,Activity [9]: inactive; Activity [6]: inactive
Cc1ccc(SC(CC(=O)c2cccc(Cl)c2)c2ccc(C)cc2)cc1 (centres undefined),27 µM,41 µM,inactive,,
O=C(CC(Sc1ccccc1)c1ccccc1)c1ccc(O)cc1 (centres undefined),24 µM,38 µM,inactive,,
O=C(O)CCSC(CC(=O)c1ccccc1)c1ccccc1 (centres undefined),,42 µM,,23 µM,Activity [9]: inactive
COc1ccc(C(=O)CC(Sc2ccc(Cl)cc2)c2ccccc2)cc1 (centres undefined),,,,22 µM,Activity [9]: inactive; Activity [6]: inactive
CCSC(CC(=O)c1ccc(OCCN2CCCC2)cc1)c1ccccc1 (centres undefined),27 µM,> 50 µM,,> 50 µM,IC50 [10]: 29.2 µM; RBA [11]: 0.191%; Activity [12]: 152%; inhibition (INH) [13]: 9%; Activity [14]: 100%; T/C [7]: 0.963; inhibition (INH) [8]: 3.7%
Cc1ccc(SC(CC(=O)c2ccccc2)c2ccccc2)cc1 (centres undefined),,,inactive,,Activity [9]: inactive; Activity [6]: inactive
Cc1cccc(SC(CC(=O)c2ccccc2)c2ccc(O)cc2)c1 (centres undefined),25 µM,35 µM,,22 µM,
COc1ccc(C(CC(=O)c2ccc(Cl)cc2)Sc2ccccc2)cc1 (centres undefined),,,,25 µM,Activity [9]: inactive; Activity [6]: inactive
O=C(CC(Sc1ccc(Cl)cc1)c1ccccc1)c1ccc(Cl)cc1 (centres undefined),28 µM,31 µM,,24 µM,
COc1ccc(C(=O)CC(Sc2ccccc2)c2ccccc2)cc1 (centres undefined),29 µM,41 µM,inactive,,
O=C(CC(Sc1ccccc1)c1ccccc1)c1cccc([N+](=O)[O-])c1 (centres undefined),25 µM,38 µM,,21 µM,
CSC(CC(=O)c1ccccc1)c1ccccc1 (centres undefined),25 µM,,,25 µM,Activity [6]: inactive
COc1ccc(C(CC(=O)c2ccccc2)Sc2ccc(C)cc2)cc1 (centres undefined),23 µM,45 µM,,17 µM,
O=C(CC(Sc1ccc(O)cc1)c1ccc(O)cc1)c1ccc(OCCN2CCCC2)cc1 (centres undefined),25 µM,> 50 µM,,17.3 µM,IC50 [10]: 28.7 µM; RBA [11]: 5.15%; Activity [12]: 111%; inhibition (INH) [13]: 24%; Activity [14]: inactive; T/C [7]: 0.934; inhibition (INH) [8]: 6.6%
